Measurements reported in article PMC10548181 (RSC Advances, 2023).

How the values were obtained:
[1] = system: MCF-7 (human breast adenocarcinoma); assay: MTT anti-proliferative assay on MCF-7; format: cell-based; settings: MCF7, 48 h, read-out: IC50 (μM) ± SD MCF-7, MTT, 48 h, MCF-7
Procedure, shortened: (§1)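 Cells grown at 37 °C in humidified 5% CO2 and seeded at 5 × 10^4 per well. Exposed 48 h at 37 °C to a concentration series of test compound, or doxorubicin as positive control, in serum-free medium with DMSO. MTT solution (2.5 mg ml−1) added for 4 h, formazan dissolved in DMSO, absorbance read at 590 nm. Viability taken as percent of untreated control; technical triplicate, three biological replicates, mean ± SD; IC50 by probit analysis.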

[2] = system: HCT-116 (human colorectal carcinoma); assay: MTT anti-proliferative assay on HCT-116; format: cell-based; settings: HCT-116, 48 h, read-out: IC50 (μM) ± SD HCT-116
Procedure, shortened: as §1

[3] = system: human liver carcinoma (HepG-2); assay: MTT anti-proliferative assay on HepG-2; format: cell-based; settings: HepG2, 48 h, read-out: IC50 (μM) ± SD HepG-2, MTT, 48 h, HepG-2
Procedure, shortened: as §1

EGFR = EGFR (Homo sapiens, UniProt P00533); assay: In vitro EGFR kinase activity assay; format: biochemical
mTOR = mTOR (Homo sapiens, UniProt P42345); assay: In vitro m-TOR activity assay; format: biochemical
PI3Kβ (p110β/p85α) = PI3Kβ (p110β/p85α) (Homo sapiens, UniProt P42338); assay: In vitro PI3K activity assay; format: biochemical
MCF-7 cells [4] = assay: Cell cycle analysis; format: cell-based, human
Procedure, shortened: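 MCF-7 cells seeded at 8 × 10^4, held overnight at 37 °C with 5% CO2, then treated 48 h with test compound. Pelleted at 300 g for 5 min and fixed in 70% ethanol on ice for 15 min. Flow cytometry run within 1 h of staining.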

MCF-7 cells [5] = assay: Apoptosis assay; format: cell-based, human

Chain of PI3Kβ (p110β/p85α) (P42338 whole entry): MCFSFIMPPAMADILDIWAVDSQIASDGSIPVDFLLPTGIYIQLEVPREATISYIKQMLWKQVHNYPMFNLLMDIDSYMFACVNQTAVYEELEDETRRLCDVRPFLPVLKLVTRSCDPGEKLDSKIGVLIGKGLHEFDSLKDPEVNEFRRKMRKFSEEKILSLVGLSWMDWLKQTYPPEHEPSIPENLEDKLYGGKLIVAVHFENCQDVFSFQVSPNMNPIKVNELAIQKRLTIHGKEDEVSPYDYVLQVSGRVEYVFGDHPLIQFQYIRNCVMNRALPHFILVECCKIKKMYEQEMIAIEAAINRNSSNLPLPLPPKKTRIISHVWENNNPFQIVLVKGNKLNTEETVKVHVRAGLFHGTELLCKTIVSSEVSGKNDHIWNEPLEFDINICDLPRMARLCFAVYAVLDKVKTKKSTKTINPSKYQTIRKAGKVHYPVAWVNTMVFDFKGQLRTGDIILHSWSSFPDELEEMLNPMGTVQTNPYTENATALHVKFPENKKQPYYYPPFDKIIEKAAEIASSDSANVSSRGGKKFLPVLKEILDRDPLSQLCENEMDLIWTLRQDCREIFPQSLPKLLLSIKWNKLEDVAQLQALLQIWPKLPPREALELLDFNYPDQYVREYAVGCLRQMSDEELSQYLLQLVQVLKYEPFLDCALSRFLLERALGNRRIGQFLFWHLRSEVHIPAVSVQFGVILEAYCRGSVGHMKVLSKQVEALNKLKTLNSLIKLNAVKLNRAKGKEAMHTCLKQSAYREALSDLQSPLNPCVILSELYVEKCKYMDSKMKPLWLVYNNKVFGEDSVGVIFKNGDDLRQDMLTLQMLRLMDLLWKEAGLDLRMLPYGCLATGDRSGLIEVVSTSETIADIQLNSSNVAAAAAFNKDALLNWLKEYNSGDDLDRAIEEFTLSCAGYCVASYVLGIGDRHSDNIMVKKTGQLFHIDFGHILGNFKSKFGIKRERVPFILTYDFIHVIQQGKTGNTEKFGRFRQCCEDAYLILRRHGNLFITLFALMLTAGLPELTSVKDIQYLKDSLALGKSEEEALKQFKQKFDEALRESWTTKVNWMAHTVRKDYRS
Chain of PI3Kβ (p110β/p85α) (P27986 whole entry partner): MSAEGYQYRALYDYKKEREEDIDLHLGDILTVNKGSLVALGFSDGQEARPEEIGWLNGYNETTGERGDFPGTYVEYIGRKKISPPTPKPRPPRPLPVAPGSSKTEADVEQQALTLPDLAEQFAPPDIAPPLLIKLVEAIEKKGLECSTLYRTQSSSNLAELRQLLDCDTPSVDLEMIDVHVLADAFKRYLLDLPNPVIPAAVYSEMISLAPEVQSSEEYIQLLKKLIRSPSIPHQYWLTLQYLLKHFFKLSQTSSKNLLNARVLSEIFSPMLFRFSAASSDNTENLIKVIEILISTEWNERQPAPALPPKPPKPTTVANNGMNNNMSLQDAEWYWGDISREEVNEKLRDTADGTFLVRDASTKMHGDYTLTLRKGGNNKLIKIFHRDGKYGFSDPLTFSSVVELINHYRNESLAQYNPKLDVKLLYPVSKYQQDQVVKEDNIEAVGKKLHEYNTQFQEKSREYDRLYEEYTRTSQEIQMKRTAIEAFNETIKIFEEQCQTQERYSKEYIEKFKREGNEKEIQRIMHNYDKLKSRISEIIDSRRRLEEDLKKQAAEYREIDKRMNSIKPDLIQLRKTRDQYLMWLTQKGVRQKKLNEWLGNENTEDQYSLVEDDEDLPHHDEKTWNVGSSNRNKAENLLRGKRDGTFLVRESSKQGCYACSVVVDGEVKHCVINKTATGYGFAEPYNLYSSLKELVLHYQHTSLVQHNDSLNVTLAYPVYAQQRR
Chain of EGFR (P00533 25-1210): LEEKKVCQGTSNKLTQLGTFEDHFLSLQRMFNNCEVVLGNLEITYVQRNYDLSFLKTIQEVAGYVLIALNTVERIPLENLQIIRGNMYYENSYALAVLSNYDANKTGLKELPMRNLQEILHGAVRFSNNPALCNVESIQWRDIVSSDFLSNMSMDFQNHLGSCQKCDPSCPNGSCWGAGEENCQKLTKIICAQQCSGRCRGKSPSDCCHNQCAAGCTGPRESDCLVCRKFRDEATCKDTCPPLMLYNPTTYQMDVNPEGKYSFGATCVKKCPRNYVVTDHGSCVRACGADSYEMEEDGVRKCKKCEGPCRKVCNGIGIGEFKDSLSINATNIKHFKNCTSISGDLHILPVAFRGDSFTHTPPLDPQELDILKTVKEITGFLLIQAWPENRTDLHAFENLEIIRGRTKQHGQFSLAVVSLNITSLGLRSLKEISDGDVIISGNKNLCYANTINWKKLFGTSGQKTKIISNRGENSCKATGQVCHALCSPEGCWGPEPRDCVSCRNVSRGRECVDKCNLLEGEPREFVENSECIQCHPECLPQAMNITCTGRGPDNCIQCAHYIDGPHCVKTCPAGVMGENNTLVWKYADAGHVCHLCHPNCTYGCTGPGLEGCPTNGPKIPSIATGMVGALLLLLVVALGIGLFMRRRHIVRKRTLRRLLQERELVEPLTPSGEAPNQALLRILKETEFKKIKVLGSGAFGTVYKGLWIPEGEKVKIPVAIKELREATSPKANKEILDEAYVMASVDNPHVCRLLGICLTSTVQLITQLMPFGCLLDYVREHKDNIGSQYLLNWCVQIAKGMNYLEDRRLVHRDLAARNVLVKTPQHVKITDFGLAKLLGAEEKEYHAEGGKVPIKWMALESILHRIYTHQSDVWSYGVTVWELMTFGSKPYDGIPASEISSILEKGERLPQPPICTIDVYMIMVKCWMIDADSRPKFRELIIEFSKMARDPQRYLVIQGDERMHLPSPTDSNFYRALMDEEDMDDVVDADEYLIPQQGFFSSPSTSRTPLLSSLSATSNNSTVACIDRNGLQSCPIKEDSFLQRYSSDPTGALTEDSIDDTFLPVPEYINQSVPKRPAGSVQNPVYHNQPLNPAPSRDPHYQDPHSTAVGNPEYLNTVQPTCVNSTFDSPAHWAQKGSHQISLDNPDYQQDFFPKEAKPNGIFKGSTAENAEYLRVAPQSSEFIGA

IC50 [1] [µM] | IC50 [2] [µM] | IC50 [3] [µM] | IC50 (EGFR) [µM] | IC50 (mTOR) [µM] | IC50 (PI3Kβ (p110β/p85α)) [µM] | SMILES | effect on cell cycle progression (MCF-7 cells [4]) | effect on apoptosis (MCF-7 cells [5])
20.7 ± 2.1 | 24.7 ± 1.6 | 45.1 ± 4.1 | – | – | – | CCOC(=O)c1sc(=NN=C(C)c2c(O)c3ccccc3oc2=O)n(CC)c1C [Compound 6c, 3-Ethyl-4-methyl-2-{[1-(4-hydroxy-2-oxo-2H-chromen-3-yl)-ethylidene]-hydrazono}-2,3-dihydro-thiazole-5-carboxylic acid ethyl ester] | – | –
36.5 ± 4.2 | 36.3 ± 3.5 | 68.2 ± 5.6 | – | – | – | CCn1c(C)csc1=NN=C(C)c1c(O)c2ccccc2oc1=O [Compound 3c, 3-{1-[(3-Ethyl-4-methyl-3H-thiazol-2-ylidene)-hydrazono]-ethyl}-4-hydroxy-2H-chromen-2-one] | – | –
32.3 ± 3.5 | 37.9 ± 2.5 | 64.1 ± 5.5 | – | – | – | CC(=NN=c1sc(N=Nc2ccccc2)c(C)n1C)c1c(O)c2ccccc2oc1=O [Compound 9b, 3-{1-[(3,4-Dimethyl-5-phenylazo-3H-thiazol-2-ylidene)-hydrazono]-ethyl}-4-hydroxy-2H-chromen-2-one] | – | –
26.3 ± 2.5 | 45.6 ± 4.2 | 57.2 ± 4.6 | – | – | – | CC(=NN=c1[nH]c(C)c(N=Nc2ccc(C)cc2)s1)c1c(O)c2ccccc2oc1=O [Compound 9d, 3-{1-[(4-Methyl-5-(4-tolyl)azo-3H-thiazol-2-ylidene)-hydrazono]-ethyl}-4-hydroxy-2H-chromen-2-one] | – | –
25.6 ± 3.1 | 31.4 ± 3.1 | 48.8 ± 3.1 | – | – | – | CC(=O)c1sc(=NN=C(C)c2c(O)c3ccccc3oc2=O)[nH]c1C [Compound 4a, 3-{1-[(5-Acetyl-4-methyl-3H-thiazol-2-ylidene)-hydrazono]-ethyl}-4-hydroxy-2H-chromen-2-one] | – | –
34.6 ± 2.9 | 42.4 ± 4.1 | 66.4 ± 5.6 | – | – | – | CC(=NN=c1scc(-c2ccccc2)n1C)c1c(O)c2ccccc2oc1=O [Compound 5b, 3-{1-[(3-Methyl-4-phenyl-3H-thiazol-2-ylidene)-hydrazono]-ethyl}-4-hydroxy-2H-chromen-2-one] | – | –
16.7 ± 1.5 | 21.8 ± 2.9 | 63.2 ± 5.8 | – | – | – | COc1cccc2c1C(=O)c1c(O)c3c(c(O)c1C2=O)C[C@@](O)(C(=O)CO)C[C@@H]3O[C@H]1C[C@H](N)[C@H](O)[C@H](C)O1 [Doxorubicin, reference compound] | – | –
11.2 ± 1.1 | 5.9 ± 0.7 | 41.4 ± 2.9 | 0.563 ± 0.03 | 1.45 ± 0.08 | 0.361 ± 0.02 | CCOC(=O)c1sc(=NN=C(C)c2c(O)c3ccccc3oc2=O)n(C)c1C [Compound 6b, 3,4-Dimethyl-2-{[1-(4-hydroxy-2-oxo-2H-chromen-3-yl)-ethylidene]-hydrazono}-2,3-dihydro-thiazole-5-carboxylic acid ethyl ester] | – | –
27.4 ± 1.9 | 38.3 ± 4.2 | 42.4 ± 3.5 | – | – | – | CC(=NN=C1NC(=O)C(C)S1)c1c(O)c2ccccc2oc1=O (centres unmarked) [Compound 8a, 5-Methyl-2-{[1-(4-hydroxy-2-oxo-2H-chromen-3-yl)-ethylidene]-hydrazono}-thiazolidin-4-one] | – | –
6.4 ± 0.5 | 20.4 ± 1.9 | 57.2 ± 4.3 | 0.184 ± 0.01 | 0.719 ± 0.04 | 0.131 ± 0.007 | CCOC(=O)c1sc(=NN=C(C)c2c(O)c3ccccc3oc2=O)[nH]c1C [Compound 6a, 4-Methyl-2-{[1-(4-hydroxy-2-oxo-2H-chromen-3-yl)-ethylidene]-hydrazono}-2,3-dihydro-thiazole-5-carboxylic acid ethyl ester] | cell growth arrest at S phase | increase in the early and late cellular apoptosis
32.8 ± 2.8 | 47.2 ± 4.5 | 60.9 ± 4.8 | – | – | – | CCn1c(C)c(N=Nc2ccccc2)sc1=NN=C(C)c1c(O)c2ccccc2oc1=O [Compound 9c, 3-{1-[(3-Ethyl-4-methyl-5-phenylazo-3H-thiazol-2-ylidene)-hydrazono]-ethyl}-4-hydroxy-2H-chromen-2-one] | – | –
7.4 ± 0.9 | 44.9 ± 4.3 | 80.2 ± 5.9 | – | – | – | CCN1C(=O)C(C)SC1=NN=C(C)c1c(O)c2ccccc2oc1=O (centres unmarked) [Compound 8c, 3-Ethyl-5-methyl-2-{[1-(4-hydroxy-2-oxo-2H-chromen-3-yl)-ethylidene]-hydrazono}-thiazolidin-4-one] | – | –
23.3 ± 1.9 | 55.2 ± 5.1 | 74.4 ± 5.9 | – | – | – | CC(=NN=c1sc(N=Nc2ccc(C)cc2)c(C)n1C)c1c(O)c2ccccc2oc1=O [Compound 9e, 3-{1-[(3,4-Dimethyl-5-(4-tolyl)azo-3H-thiazol-2-ylidene)-hydrazono]-ethyl}-4-hydroxy-2H-chromen-2-one] | – | –
33.7 ± 3.2 | 38.9 ± 3.2 | 62.5 ± 3.9 | – | – | – | CCn1c(C)c(C(C)=O)sc1=NN=C(C)c1c(O)c2ccccc2oc1=O [Compound 4c, 3-{1-[(5-Acetyl-3-ethyl-4-methyl-3H-thiazol-2-ylidene)-hydrazono]-ethyl}-4-hydroxy-2H-chromen-2-one] | – | –
32.7 ± 3.5 | 24.3 ± 2.7 | 57.1 ± 4.3 | – | – | – | CC(=O)c1sc(=NN=C(C)c2c(O)c3ccccc3oc2=O)n(C)c1C [Compound 4b, 3-{1-[(5-Acetyl-3,4-dimethyl-3H-thiazol-2-ylidene)-hydrazono]-ethyl}-4-hydroxy-2H-chromen-2-one] | – | –
34.9 ± 3.1 | 27.2 ± 2.9 | 46.1 ± 3.7 | – | – | – | CC(=NN=c1scc(C)n1C)c1c(O)c2ccccc2oc1=O [Compound 3b, 3-{1-[(3,4-Dimethyl-3H-thiazol-2-ylidene)-hydrazono]-ethyl}-4-hydroxy-2H-chromen-2-one] | – | –
13.6 ± 1.5 | 7.2 ± 0.6 | 48.1 ± 3.9 | 2.28 ± 0.14 | 2.96 ± 0.18 | 1.33 ± 0.074 | CNC(=S)NN=C(C)c1c(O)c2ccccc2oc1=O [Compound 2b, 4-Methyl-1-(1-(4-hydroxy-2-oxo-2H-chromen-3-yl)ethylidene)thiosemicarbazide] | – | –
33.4 ± 2.8 | 33.9 ± 2.8 | 71.2 ± 5.1 | – | – | – | CC(=NN=c1[nH]c(C)c(N=Nc2ccccc2)s1)c1c(O)c2ccccc2oc1=O [Compound 9a, 3-{1-[(4-Methyl-5-phenylazo-3H-thiazol-2-ylidene)-hydrazono]-ethyl}-4-hydroxy-2H-chromen-2-one] | – | –
17.8 ± 1.1 | 40.1 ± 4.7 | 82.1 ± 6.1 | – | – | – | CCn1c(C)c(N=Nc2ccc(C)cc2)sc1=NN=C(C)c1c(O)c2ccccc2oc1=O [Compound 9f, 3-{1-[(3-Ethyl-4-methyl-5-(4-tolyl)azo-3H-thiazol-2-ylidene)-hydrazono]-ethyl}-4-hydroxy-2H-chromen-2-one] | – | –
32.8 ± 3.5 | 41.2 ± 3.9 | 65.7 ± 5.1 | – | – | – | CC(=NN=C1SCC(=O)N1C)c1c(O)c2ccccc2oc1=O [Compound 7b, 3-Methyl-2-{[1-(4-hydroxy-2-oxo-2H-chromen-3-yl)-ethylidene]-hydrazono}-thiazolidin-4-one] | – | –
34.5 ± 3.6 | 32.6 ± 3.1 | 42.5 ± 4.1 | – | – | – | CC(=NN=c1[nH]c(C)cs1)c1c(O)c2ccccc2oc1=O [Compound 3a, 3-{1-[(4-Methyl-3H-thiazol-2-ylidene)-hydrazono]-ethyl}-4-hydroxy-2H-chromen-2-one] | – | –
26.1 ± 3.5 | 44.8 ± 4.5 | 67.2 ± 4.9 | – | – | – | CC(=NN=C1SC(C)C(=O)N1C)c1c(O)c2ccccc2oc1=O (centres unmarked) [Compound 8b, 3,5-Dimethyl-2-{[1-(4-hydroxy-2-oxo-2H-chromen-3-yl)-ethylidene]-hydrazono}-thiazolidin-4-one] | – | –
